Reference: ChEMBL document CHEMBL4689842, “EUbOPEN Chemogenomics Library wave 1” (2021)
Where “and” joins values, the source holds several entries; their conditions need not be identical. Identical values can stand only once.

Tested on: Fibroblast
Test: Multiplex assay against human fibroblast
Format: toxicity, cell-based
In short: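 Live cells were stained at seeding with Hoechst33342, BioTracker Green Microtubule Cytoskeleton Dye, MitoTracker Red and Annexin V Alexa Fluor 680. Following compound addition, they were imaged on a CQ1 microscope at 37°C and 5% CO2 and gated by CellPathfinder machine learning into Hoechst high-intensity objects or normal cells, with normal cells split into healthy, pyknosed or fragmented nuclei and pyknosed cells into mitotic or apoptotic. Tubulin, mitochondrial-mass and membrane-permeability phenotypes are per cents of healthy-nucleus cells.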

[1] = 12 h, 1 µM, compound concentration 1 uM, replicate 1
[2] = 12 h, 1 µM, compound concentration 1 uM, replicate 2
[3] = 12 h, 10 µM, compound concentration 10 uM, replicate 1
[4] = 12 h, 10 µM, compound concentration 10 uM, replicate 2
[5] = 24 h, 1 µM, compound concentration 1 uM, replicate 1
[6] = 24 h, 1 µM, compound concentration 1 uM, replicate 2
[7] = 24 h, 10 µM, compound concentration 10 uM, replicate 1
[8] = 24 h, 10 µM, compound concentration 10 uM, replicate 2
[9] = 48 h, 1 µM, compound concentration 1 uM, replicate 1
[10] = 48 h, 1 µM, compound concentration 1 uM, replicate 2
[11] = 48 h, 10 µM, compound concentration 10 uM, replicate 1
[12] = 48 h, 10 µM, compound concentration 10 uM, replicate 2

COc1ccccc1CN[C@H]1C2CCN(CC2)[C@H]1C(c1ccccc1)c1ccccc1 [CP-96345]
Population Apoptotic (%) [1]: 64% | Population Fragmented Nuclei (%) [1]: 25% | Population Healthy Nuclei (%) [1]: 43% | Population Hoechst High Intensity Objects (%) [1]: 13% | Population Membrane Permeable-Phenotype (%) [1]: 27% | Population Mitochondria Different-Phenotype (%) [1]: 9% | Population Mitotic Cells (%) [1]: 35% | Population Normal (%) [1]: 86% | Population Pyknosed Nuclei (%) [1]: 30% | Population Tubulin-Different-Phenotype (%) [1]: 52% | Total Cell Count [1]: 146 | Population Apoptotic (%) [2]: 66% | Population Fragmented Nuclei (%) [2]: 4% | Population Healthy Nuclei (%) [2]: 92% | Population Hoechst High Intensity Objects (%) [2]: 0% | Population Membrane Permeable-Phenotype (%) [2]: 4% | Population Mitochondria Different-Phenotype (%) [2]: 7% | Population Mitotic Cells (%) [2]: 33% | Population Normal (%) [2]: 100% | Population Pyknosed Nuclei (%) [2]: 3% | Population Tubulin-Different-Phenotype (%) [2]: 8% | Total Cell Count [2]: 90 | Population Apoptotic (%) [3]: 67% | Population Fragmented Nuclei (%) [3]: 29% | Population Healthy Nuclei (%) [3]: 45% | Population Hoechst High Intensity Objects (%) [3]: 13% | Population Membrane Permeable-Phenotype (%) [3]: 6% | Population Mitochondria Different-Phenotype (%) [3]: 44% | Population Mitotic Cells (%) [3]: 32% | Population Normal (%) [3]: 86% | Population Pyknosed Nuclei (%) [3]: 25% | Population Tubulin-Different-Phenotype (%) [3]: 84% | Total Cell Count [3]: 129 | Population Apoptotic (%) [4]: 50% | Population Fragmented Nuclei (%) [4]: 2% | Population Healthy Nuclei (%) [4]: 86% | Population Hoechst High Intensity Objects (%) [4]: 3% | Population Membrane Permeable-Phenotype (%) [4]: 1% | Population Mitochondria Different-Phenotype (%) [4]: 45% | Population Mitotic Cells (%) [4]: 50% | Population Normal (%) [4]: 96% | Population Pyknosed Nuclei (%) [4]: 10% | Population Tubulin-Different-Phenotype (%) [4]: 26% | Total Cell Count [4]: 77 | Population Apoptotic (%) [5]: 63% | Population Fragmented Nuclei (%) [5]: 26% | Population Healthy Nuclei (%) [5]: 49% | Population Hoechst High Intensity Objects (%) [5]: 15% | Population Membrane Permeable-Phenotype (%) [5]: 23% | Population Mitochondria Different-Phenotype (%) [5]: 8% | Population Mitotic Cells (%) [5]: 36% | Population Normal (%) [5]: 84% | Population Pyknosed Nuclei (%) [5]: 24% | Population Tubulin-Different-Phenotype (%) [5]: 41% | Total Cell Count [5]: 161 | Population Apoptotic (%) [6]: 54% | Population Fragmented Nuclei (%) [6]: 4% | Population Healthy Nuclei (%) [6]: 85% | Population Hoechst High Intensity Objects (%) [6]: 2% | Population Membrane Permeable-Phenotype (%) [6]: 1% | Population Mitochondria Different-Phenotype (%) [6]: 4% | Population Mitotic Cells (%) [6]: 45% | Population Normal (%) [6]: 97% | Population Pyknosed Nuclei (%) [6]: 9% | Population Tubulin-Different-Phenotype (%) [6]: 17% | Total Cell Count [6]: 114 | Population Apoptotic (%) [7]: 55% | Population Fragmented Nuclei (%) [7]: 41% | Population Healthy Nuclei (%) [7]: 43% | Population Hoechst High Intensity Objects (%) [7]: 22% | Population Membrane Permeable-Phenotype (%) [7]: 3% | Population Mitochondria Different-Phenotype (%) [7]: 41% | Population Mitotic Cells (%) [7]: 44% | Population Normal (%) [7]: 77% | Population Pyknosed Nuclei (%) [7]: 14% | Population Tubulin-Different-Phenotype (%) [7]: 86% | Total Cell Count [7]: 156 | Population Apoptotic (%) [8]: 40% | Population Fragmented Nuclei (%) [8]: 2% | Population Healthy Nuclei (%) [8]: 81% | Population Hoechst High Intensity Objects (%) [8]: 1% | Population Membrane Permeable-Phenotype (%) [8]: 2% | Population Mitochondria Different-Phenotype (%) [8]: 31% | Population Mitotic Cells (%) [8]: 60% | Population Normal (%) [8]: 98% | Population Pyknosed Nuclei (%) [8]: 16% | Population Tubulin-Different-Phenotype (%) [8]: 14% | Total Cell Count [8]: 92 | Population Apoptotic (%) [9]: 42% | Population Fragmented Nuclei (%) [9]: 30% | Population Healthy Nuclei (%) [9]: 60% | Population Hoechst High Intensity Objects (%) [9]: 14% | Population Membrane Permeable-Phenotype (%) [9]: 20% | Population Mitochondria Different-Phenotype (%) [9]: 3% | Population Mitotic Cells (%) [9]: 57% | Population Normal (%) [9]: 85% | Population Pyknosed Nuclei (%) [9]: 9% | Population Tubulin-Different-Phenotype (%) [9]: 29% | Total Cell Count [9]: 169 | Population Apoptotic (%) [10]: 50% | Population Fragmented Nuclei (%) [10]: 36% | Population Healthy Nuclei (%) [10]: 61% | Population Hoechst High Intensity Objects (%) [10]: 12% | Population Membrane Permeable-Phenotype (%) [10]: 25% | Population Mitochondria Different-Phenotype (%) [10]: 4% | Population Mitotic Cells (%) [10]: 50% | Population Normal (%) [10]: 87% | Population Pyknosed Nuclei (%) [10]: 2% | Population Tubulin-Different-Phenotype (%) [10]: 36% | Total Cell Count [10]: 82 | Population Apoptotic (%) [11]: 83% | Population Fragmented Nuclei (%) [11]: 36% | Population Healthy Nuclei (%) [11]: 58% | Population Hoechst High Intensity Objects (%) [11]: 25% | Population Membrane Permeable-Phenotype (%) [11]: 2% | Population Mitochondria Different-Phenotype (%) [11]: 36% | Population Mitotic Cells (%) [11]: 16% | Population Normal (%) [11]: 75% | Population Tubulin-Different-Phenotype (%) [11]: 61% | Total Cell Count [11]: 172 | Population Apoptotic (%) [12]: 25% | Population Fragmented Nuclei (%) [12]: 30% | Population Healthy Nuclei (%) [12]: 66% | Population Hoechst High Intensity Objects (%) [12]: 11% | Population Membrane Permeable-Phenotype (%) [12]: 24% | Population Mitochondria Different-Phenotype (%) [12]: 7% | Population Mitotic Cells (%) [12]: 75% | Population Normal (%) [12]: 88% | Population Pyknosed Nuclei (%) [12]: 4% | Population Tubulin-Different-Phenotype (%) [12]: 60% | Total Cell Count [12]: 113

CNC(=O)c1ccc(Nc2ncc(C(F)(F)F)c(NCc3nccnc3N(C)S(C)(=O)=O)n2)cc1 [DEFACTINIB]
Population Apoptotic (%) [1]: 66% and 80% | Population Fragmented Nuclei (%) [1]: 31% and 21% | Population Healthy Nuclei (%) [1]: 51% and 60% | Population Hoechst High Intensity Objects (%) [1]: 12% and 14% | Population Membrane Permeable-Phenotype (%) [1]: 8% and 23% | Population Mitochondria Different-Phenotype (%) [1]: 2% and 4% | Population Mitotic Cells (%) [1]: 33% and 20% | Population Normal (%) [1]: 87% and 85% | Population Pyknosed Nuclei (%) [1]: 17% | Total Cell Count [1]: 217 and 234 | Population Apoptotic (%) [2]: 25% and 42% | Population Fragmented Nuclei (%) [2]: 60% and 57% | Population Healthy Nuclei (%) [2]: 32% and 27% | Population Hoechst High Intensity Objects (%) [2]: 22% and 35% | Population Membrane Permeable-Phenotype (%) [2]: 0% and 7% | Population Mitochondria Different-Phenotype (%) [2]: 15% and 23% | Population Mitotic Cells (%) [2]: 75% and 57% | Population Normal (%) [2]: 77% and 64% | Population Pyknosed Nuclei (%) [2]: 6% and 14% | Population Tubulin-Different-Phenotype (%) [2]: 20% and 38% | Total Cell Count [2]: 79 and 73 | Population Apoptotic (%) [3]: 90% and 80% | Population Fragmented Nuclei (%) [3]: 24% and 29% | Population Healthy Nuclei (%) [3]: 58% | Population Hoechst High Intensity Objects (%) [3]: 8% | Population Membrane Permeable-Phenotype (%) [3]: 21% and 7% | Population Mitochondria Different-Phenotype (%) [3]: 3% | Population Mitotic Cells (%) [3]: 9% and 20% | Population Normal (%) [3]: 91% | Population Pyknosed Nuclei (%) [3]: 17% and 12% | Total Cell Count [3]: 208 and 174 | Population Apoptotic (%) [4]: 42% and 33% | Population Fragmented Nuclei (%) [4]: 42% and 66% | Population Healthy Nuclei (%) [4]: 47% and 25% | Population Hoechst High Intensity Objects (%) [4]: 24% and 47% | Population Membrane Permeable-Phenotype (%) [4]: 12% and 0% | Population Mitochondria Different-Phenotype (%) [4]: 18% and 50% | Population Mitotic Cells (%) [4]: 57% and 66% | Population Normal (%) [4]: 75% and 52% | Population Pyknosed Nuclei (%) [4]: 10% and 7% | Population Tubulin-Different-Phenotype (%) [4]: 54% and 40% | Total Cell Count [4]: 93 and 74 | Population Apoptotic (%) [5]: 66% and 85% | Population Fragmented Nuclei (%) [5]: 23% and 35% | Population Healthy Nuclei (%) [5]: 59% and 48% | Population Hoechst High Intensity Objects (%) [5]: 18% and 11% | Population Mitochondria Different-Phenotype (%) [5]: 3% and 7% | Population Mitotic Cells (%) [5]: 33% and 14% | Population Normal (%) [5]: 81% and 88% | Population Pyknosed Nuclei (%) [5]: 16% and 15% | Total Cell Count [5]: 205 and 241 | Population Fragmented Nuclei (%) [6]: 55% and 61% | Population Healthy Nuclei (%) [6]: 39% and 19% | Population Hoechst High Intensity Objects (%) [6]: 30% and 29% | Population Mitochondria Different-Phenotype (%) [6]: 5% and 0% | Population Mitotic Cells (%) [6]: 100% and 40% | Population Normal (%) [6]: 69% and 70% | Total Cell Count [6]: 62 and 74 | Population Apoptotic (%) [7]: 80% and 73% | Population Fragmented Nuclei (%) [7]: 33% and 25% | Population Healthy Nuclei (%) [7]: 45% and 64% | Population Hoechst High Intensity Objects (%) [7]: 10% and 15% | Population Membrane Permeable-Phenotype (%) [7]: 21% and 10% | Population Mitotic Cells (%) [7]: 20% and 26% | Population Normal (%) [7]: 89% and 84% | Population Pyknosed Nuclei (%) [7]: 21% and 9% | Total Cell Count [7]: 210 and 186 | Population Apoptotic (%) [8]: 75% and 50% | Population Fragmented Nuclei (%) [8]: 49% and 57% | Population Healthy Nuclei (%) [8]: 44% and 37% | Population Hoechst High Intensity Objects (%) [8]: 27% and 35% | Population Membrane Permeable-Phenotype (%) [8]: 14% and 0% | Population Mitochondria Different-Phenotype (%) [8]: 10% and 13% | Population Mitotic Cells (%) [8]: 25% and 50% | Population Normal (%) [8]: 72% and 64% | Population Pyknosed Nuclei (%) [8]: 6% and 5% | Population Tubulin-Different-Phenotype (%) [8]: 46% and 26% | Total Cell Count [8]: 87 and 62
